Among the data in ChEMBL document CHEMBL1137992, “Long hydrocarbon chain keto diols and diacids that favorably alter lipid disorders in vivo” (J Med Chem, 2004) are Activity and Change values, retold here.

Holding throughout (type): functional
The subject of assay [1] is Rattus norvegicus. Kind of assay: Percent increase in non-HDL-cholesterol in obese Zucker rats after 2 weeks of treatment at a dose of 30 mg/kg/day. Put shortly:
(§1)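 Female Zucker fatty rats [Crl:(Zuc)-faBR], 10–12 weeks, 400–500 g, acclimated 7 days on chow. Compound or vehicle (20% EtOH/80% PEG-200) given by daily oral gavage for 2 weeks, 0–100 mg/kg/day. After a 6 h fast, blood was taken before dosing, at 1 wk and at 2 wk. Serum lipids, NEFA and insulin (ELISA) were measured; glucose by glucometer. HDL/non-HDL-C came from Superose 6 gel-filtration profiles. Values are % change from pretreatment, mean ± SEM.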

Assay [2] relates to Rattus norvegicus. As to the kind of experiment: Percent increase in nonesterified fatty acids in obese Zucker rats after 2 weeks of treatment at a dose of 0 mg/kg/day. Put shortly: as §1
For assay [3], the system named is Rattus norvegicus. As to the kind of experiment: Percent increase in nonesterified fatty acids in obese Zucker rats after 2 weeks of treatment at a dose of 3 mg/kg/day. Put shortly: as §1
For assay [4], the system named is Rattus norvegicus. As to the kind of experiment: Amount of nonesterified fatty acids in obese Zucker rats after 2 weeks of treatment at a dose of 100 mg/kg/day. Put shortly: (§2)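 Female Zucker fatty rats [Crl:(Zuc)-faBR], 10–12 weeks old (400–500 g), dosed once daily by oral gavage in 20% EtOH/80% PEG-200 for up to 14 days. After a 6-h fast, serum was taken pre-dose, at day 7 (orbital venous plexus, O2/CO2 anaesthesia) and at day 14 (cardiac puncture), stored at −80 °C, and assayed on a Hitachi 912 automatic analyzer. Mean ± SEM.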

For assay [5], the system named is Rattus norvegicus. Kind of assay: Percentage change of HDL cholesterol levels in obese female Zucker rats after 2 weeks of pre-treatment at a dose of 100 mg/kg/day. Put shortly: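 Obese female Zucker fatty rats were gavaged once daily with 30 or 100 mg/kg/day in 20% EtOH/80% PEG-200 for 2 weeks. Sera were collected after a 6 h fast, before dosing, at 1 week (orbital plexus) and at 2 weeks (cardiac puncture). HDL-C was total cholesterol multiplied by HDL area fraction from gel-filtration lipoprotein profiles. Reported as % change from pretreatment ± SEM.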

Assay [6] concerns Rattus norvegicus. As to the kind of experiment: Amount of nonesterified fatty acids in obese Zucker rats after 2 weeks of treatment at a dose of 30 mg/kg/day. Put shortly:
as §2

For assay [7], the system named is Rattus norvegicus. As to the kind of experiment: Amount of triglycerides in obese Zucker rats at pre-treatment at a dose of 100 mg/kg/day. Put shortly: as §2
Assay [8] relates to Rattus norvegicus. Kind of assay: Percent decrease in insulin in obese Zucker rats after 1 week of treatment at a dose of 100 mg/kg/day. Set-up: scale not given: the % may be the effect or the level left. Put shortly:
as §1

The subject of assay [9] is Rattus norvegicus. Kind of assay: Percent decrease in nonesterified fatty acids in obese Zucker rats after 1 week of treatment at a dose of 3 mg/kg/day. Set-up: scale not given: the % may be the effect or the level left. Put shortly: as §1
In assay [10] the test system is Rattus norvegicus. As to the kind of experiment: Percent decrease in glucose in obese Zucker rats after 1 week of treatment at a dose of 100 mg/kg/day. Set-up: scale not given: the % may be the effect or the level left. Put shortly:
as §1

With `CC(C)(CO)CCCCC(=O)CCCCC(C)(C)CO`, the values for the Activity in assay [1], in [2] and in assay [3] were 27%, 33% and 45%, respectively.

With `CC(C)(CCCCC(=O)CCCCC(C)(C)C(=O)O)C(=O)O`, the Activity in [4] was determined as 0.66 mg/dL; in [6], 1.1 mg/dL; in assay [7], 964 mg/dL. Moreover, in assay [5], the Change stood at 78%.

As for `CC(C)(CCCCCC(=O)CCCCCC(C)(C)C(=O)O)C(=O)O`, the figures for the Activity in assay [8], in assay [9] and in assay [10] were -46%, -15% and -21%, respectively.
